aDG glyco act: alpha-DG glycosylation activation. Pro5-aDG cells, alpha-DG glycosylation AlphaScreen (IIH6); 0% Pro5, 100% B10-LARGE cell signal. AID 624168. hit rate 0.22% among 360,000. activation, % at 10 µM;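 active = activation of at least 8% versus controls, or a plate z-score of at least 8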;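 note: Pro5 are CHO cells carrying HIG-tagged alpha-DG that lacks glycosylation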
procasp7 counter: activates human procaspase-7, counter-screen for procaspase-3 activators. P55210. recombinant procaspase-7, Ac-DEVD-pNA absorbance 405 nm; D23A/D198A/D206A triple mutant, cannot self-cleave; scale: DMSO 0, 5 µM enzyme 100. activation, % at 8.5 µM. hit rate 0.093% among 330,000;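 active = percent activation above the screen-wide mean plus 3 SD, cut at about 25% in these data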
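System: Uncleavable procaspase-7 mutant enzyme; Amount: 2 µM procaspase-7 mutant as dispensed; Schedule: 1 h compound preincubation, 2 h substrate cleavage, 25 °C; Measured by: 405 nm absorbance of p-nitroaniline; Evaluation: percent activation from buffer-corrected 0–120 min absorbance change; Control set: low DMSO alone, high DMSO plus 5 µM PC-7.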
T cell modulator: T cell immune modulators affecting CD8 T cell-vesicle binding | response (vesicle binding), % at 7 µM | hit rate 0.068% among 330,000 | 2C CD8+ T cell-vesicle binding, flow cytometry; hits give low values;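 active = response, share of CD8 T cells binding vesicles, and their 90th percentile fluorescence all below set limits, cut at about 80% in these data, passing the limit was not always enough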;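 note: values below 100% mean blocked vesicle binding to the CD8+ T cells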
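incubation = binding step 1.5 h, 37 °C, antibody labelling 20 min, ice | test system = 2C mouse CD8+ T cells | read-out basis = percent CD8+ FL2 mean versus row control | controls = Peptide-free naked vesicles (low) and QL9 vesicles with 0.7% DMSO vehicle (high) | detection = flow cytometry of vesicle-bound cells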
procasp3 activ: procaspase-3 (human) activation. activation, % at 8.5 µM. hit rate 0.11% among 330,000. P42574. recombinant procaspase-3 D3A, Ac-DEVD-pNA absorbance 405 nm. AID 463141;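 active = activation above the mean of all tested compounds plus 3 SD, cut at about 21% in these data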
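System: Procaspase-3 D3A mutant. Medium: Zinc-free 300 mM NaCl, 50 mM HEPES, 0.01% Triton X-100. Schedule: 1 h preincubation plus 2 h reaction at 25 °C. Measured by: 405 nm absorbance of p-nitroaniline, reads at 0 and 120 min. Read-out: percent activation relative to control range.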
GRK2 inh: inhibitors of human GRK2 displacing RNA aptamer; bead flow cytometry, FAM-aptamer displacement from GRK2; inhibition of aptamer binding, % at 10 µM; hit rate 0.59% among 330,000; AID 488847;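 active = inhibition of aptamer binding above 40%, roughly 3 SD of noise, on plates passing a quality check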;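 note: median bead fluorescence of bound FAM aptamer so fluorescent compounds give negative values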
Target sequence (P25098 whole entry, looked up): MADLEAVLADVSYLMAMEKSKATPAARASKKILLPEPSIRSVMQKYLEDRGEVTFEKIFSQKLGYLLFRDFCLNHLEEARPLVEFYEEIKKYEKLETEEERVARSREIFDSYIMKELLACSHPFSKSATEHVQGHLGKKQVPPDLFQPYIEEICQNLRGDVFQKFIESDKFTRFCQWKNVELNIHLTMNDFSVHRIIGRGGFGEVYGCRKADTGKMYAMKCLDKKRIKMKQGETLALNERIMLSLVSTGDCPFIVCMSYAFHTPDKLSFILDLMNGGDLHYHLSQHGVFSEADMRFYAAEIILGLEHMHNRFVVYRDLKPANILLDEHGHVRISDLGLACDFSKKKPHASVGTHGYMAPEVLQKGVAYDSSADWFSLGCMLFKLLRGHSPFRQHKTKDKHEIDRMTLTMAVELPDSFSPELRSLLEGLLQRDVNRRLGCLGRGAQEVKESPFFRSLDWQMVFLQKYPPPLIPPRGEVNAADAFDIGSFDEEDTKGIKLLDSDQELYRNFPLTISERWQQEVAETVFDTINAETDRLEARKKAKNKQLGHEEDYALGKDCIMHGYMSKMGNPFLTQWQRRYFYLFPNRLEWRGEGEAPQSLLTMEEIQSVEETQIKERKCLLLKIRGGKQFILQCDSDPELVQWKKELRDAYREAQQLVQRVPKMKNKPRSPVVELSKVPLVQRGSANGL
CaV13 FRET inh: Disruptors of the CACNA1D IQ motif to Ca2+-dependent inactivation inhibitor domain association, primary screening, Förster resonance energy transfer in intact living …; HEK cells, CFP/YFP FRET ICDI-IQ, plate reader, 10 min; percent FRET-ratio fall versus neutral wells; hit rate 0.098% among 340,000; AID 743397; inhibition, % at 12.3 µM;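 active = mean replicate inhibition of at least 30% and at least 1% of replicates passing that level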
GRK2 inh confirm: human GRK2 inhibition confirmation, cherry pick 1 | hit rate 4% among 2,000 | shares compounds with GRK2 inh | bead-bound GRK2, FAM-aptamer displacement, flow cytometry | AID 504451 | aptamer displacement, % at 10 µM;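 active = aptamer displacement above 40%, near three times the noise of non-fluorescent compounds, on plates passing quality checks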;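 note: negative values mostly reflect intrinsic compound fluorescence rather than true enhancement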
FAM quench CP1: counter-screen for GRK2 aptamer inhibitors: fluorescent aptamer quenchers. AID 504580. shares compounds with GRK2 inh. 2,000 tested, under 10 active. fluorescence response (% of DMSO), % at 10 µM. Carboxyfluorescein RNA aptamer on beads, flow cytometry quenching; hits give low values;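 active = compounds that quench the bead-bound fluorescent RNA probe, cutting fluorescence to under half of the solvent control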;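 note: counterscreen run without GRK2 so only probe quenching by compound is measured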
GRK2 confirm 2: confirmation of human GRK2 inhibitors binding RNA aptamer site; inhibition of aptamer binding, % at 10 µM; shares compounds with GRK2 inh; 360 tested, under 10 active; bead-bound GRK2, FAM-aptamer displacement, flow cytometry; AID 504782;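 active = inhibition of aptamer binding above 40%, about triple the noise seen with nonglowing compounds, on plates passing quality control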;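 note: negative values mostly come from compounds that fluoresce themselves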
FAM quench CP2: quenches fluorescent RNA aptamer, GRK2 hit artifact; 360 tested, under 10 active; carboxyfluorescein RNA aptamer beads, flow cytometry quenching; hits give low values; fluorescence response vs DMSO, % at 10 µM; AID 588494; shares compounds with GRK2 inh;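 active = response vs DMSO under 50%, meaning signal dropped by over half, treated as fluorescence quencher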;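 note: labelled aptamer on streptavidin beads without GRK2 as a quench counter-screen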
Large screens that a line does not name were inactive (follow-up assays come after a bar, where shown). In the library only some 1.1% were active in any assay of this set; here they are far more common.

CC(=O)c1cc(C(=O)N2CCc3c([nH]c4ccccc34)C2C2CCCCC2)[nH]n1 (stereo not drawn)	none
COc1ccc([C@H]2Cc3cccc(O)c3C(=O)O2)cc1O	GRK2 inh 85 | GRK2 inh confirm inactive | FAM quench CP1 inactive
O=C(CCN1CCCCC1)N1CCc2c([nH]c3ccccc23)C1c1cccnc1 (stereo not drawn)	none (no result: procasp7 counter, T cell modulator, procasp3 activ, GRK2 inh) | GRK2 inh confirm inactive | FAM quench CP1 inactive
Cc1ccc(SCc2c(C(=O)N/N=C/c3ccc4c(c3)OCO4)nnn2-c2nonc2N)cc1	GRK2 inh 51 | GRK2 inh confirm inactive | FAM quench CP1 inactive
O=C(COc1ccc(N2C(=O)c3ccccc3C2=O)cc1)c1ccccc1	none
O=C(NCCc1ccccc1)c1oc2ccccc2c1COc1ccccc1	GRK2 inh 69 | GRK2 inh confirm inactive | FAM quench CP1 inactive
O=C(COC(=O)c1cc2c(s1)CCC2)Nc1ccc(F)cc1	none
Cc1cc(C(=O)NC2CCCc3c2cnn3-c2ccccc2F)nc(C)n1 (stereo not drawn)	none
COc1ccccc1CNC(=O)COC(=O)c1cc(C)nc2ccccc12	none
COc1ccc(NC(=O)CNC(=O)CC23CC4CC(CC(C4)C2)C3)c(OC)c1	none (no result: procasp7 counter, T cell modulator, procasp3 activ, GRK2 inh)
O=C(Nc1nc(-c2cccs2)cs1)c1ccc(S(=O)(=O)N2CCCC2)cc1	none | GRK2 inh confirm inactive | FAM quench CP1 inactive
Cc1ccc(OCC(=O)N2CCN(c3nnc(-c4ccc(C)cc4)c4ccccc34)CC2)cc1	none
Cc1ccc2oc(C(=O)N(C)Cc3ccc(C)o3)c(C)c2c1	none
Cc1ccccc1-c1nc(CS(=O)(=O)CC(=O)NCc2ccc3c(c2)OCO3)c(C)o1	GRK2 inh 83 | GRK2 inh confirm inactive | FAM quench CP1 inactive | GRK2 confirm 2 inactive | FAM quench CP2 inactive
O=C1C(=O)c2ccc(-c3ccccc3)cc2-c2ccccc21	GRK2 inh 66 | GRK2 inh confirm inactive | FAM quench CP1 inactive
Clc1ccc(CSc2nc3ccncc3[nH]2)cc1	none
O=C(CSc1nnc(CNC(=O)c2ccccc2)o1)NCc1ccc2c(c1)OCO2	none
Cc1cc(F)ccc1C(O)c1ncc(-c2cccc(F)c2)[nH]1 (stereo not drawn)	none (no result: procasp7 counter, T cell modulator, procasp3 activ, GRK2 inh)
O=C(COC(=O)c1cccc(C(F)(F)F)c1)NC(=O)NC1CCCC1	none
Cc1cccc(NC(=O)CSCC(=O)Nc2ccccc2N2CCCC2)c1	none
Cc1ccc2c(CC(=O)OCC(=O)N(CC(C)C)c3c(N)n(Cc4ccccc4)c(=O)[nH]c3=O)coc2c1	GRK2 inh 83 | GRK2 inh confirm inactive | FAM quench CP1 inactive
CCN(Cc1ccccc1)S(=O)(=O)c1ccc2c(c1)NC(=O)CS2	none
CC(C)CCNC(=O)C1CCN(c2nnc(-n3cccc3)s2)CC1	none
O=C(NC1CC1)C1CCN(Cc2cnn(-c3ccccc3)c2-n2cccc2)CC1	none
O=C(NCCOc1ccc(F)cc1)C1CCC(=O)N(Cc2ccc(Cl)cc2)C1 (stereo not drawn)	none (no result: procasp7 counter, T cell modulator, procasp3 activ, GRK2 inh)
CC1CC(C)CN(S(=O)(=O)c2cccc(C(=O)OCCN3CCCC3=O)c2)C1 (stereo not drawn)	GRK2 inh 89 (no result: CaV13 FRET inh) | GRK2 inh confirm inactive | FAM quench CP1 inactive
COc1cc(/C=C2\SC(=S)N(NC(C)=O)C2=O)ccc1OC(=O)c1ccco1	none | GRK2 inh confirm inactive | FAM quench CP1 inactive
O=C(COc1ccc(Br)cc1)N1CCc2ccccc2C1	none
CCOc1ccc(N(CC(=O)Nc2ccccc2C(=O)N2CCCC2)S(C)(=O)=O)cc1	none
C#CCOCCOCCOCCNc1nc(N2CCOCC2)nc(N2CCN(C(=O)CCCCCCCCCCNC(=O)[C@H](CO)n3cc(CCCSC)nn3)CC2)n1	GRK2 inh 50 | GRK2 inh confirm inactive | FAM quench CP1 inactive
Cc1ccc(C)c(OCC(=O)N(C)CC(=O)Nc2ccc(Cl)c(C(F)(F)F)c2)c1	GRK2 inh 79 | GRK2 inh confirm inactive | FAM quench CP1 inactive
O=C(COC(=O)Cc1ccc(S(=O)(=O)N2CCOCC2)s1)Nc1ccccc1	none
C#CCOCCOCCOCCNc1nc(N2CCOCC2)nc(N2CCN(C(=O)[C@H](CO)n3cc([C@@H](N)C(C)C)nn3)CC2)n1	GRK2 inh 74 | GRK2 confirm 2 inactive | FAM quench CP2 inactive
CCc1nnc(NC(=O)c2cccc(S(=O)(=O)N3CCCCC3)c2)s1	GRK2 inh 95.0 | GRK2 confirm 2 inactive | FAM quench CP2 inactive
COc1ccc(C(=O)NC2CCN(CC(=O)Nc3c(C)cccc3C)CC2)cc1OC	none
Cc1cccc(C(=O)N/N=C2\CS(=O)(=O)N(C)c3ccsc32)c1	none
Cc1ccc(C(=O)Nn2cnnc2)cc1[N+](=O)[O-]	GRK2 inh 47 | GRK2 inh confirm inactive | FAM quench CP1 inactive
O=C(Nc1nc(-c2ccc(S(=O)(=O)N3CCCCCC3)cc2)cs1)c1ccccc1	none
Cc1ccc([N+](=O)[O-])cc1S(=O)(=O)NCC1COc2ccccc2O1 (stereo not drawn)	GRK2 inh 54 | GRK2 inh confirm inactive | FAM quench CP1 inactive
Cc1nnc(Nc2ccc(C(=O)NCCO)cc2)c2ccccc12	GRK2 inh 49 | GRK2 inh confirm inactive | FAM quench CP1 inactive
CCn1c(C(=O)O)c(CC(=O)N(C)c2ccc(OC)cc2OC)c2ccccc21	GRK2 inh 58 | GRK2 inh confirm inactive | FAM quench CP1 inactive

Screens deposited in PubChem by several laboratories.
